According to ChEMBL document CHEMBL3758162, “Synthesis, biological characterization and molecular modeling insights of spirochromanes as potent HDAC inhibitors” (Eur J Med Chem, 2016):

How the values were obtained:
A549 = assay: Antiproliferative activity against human A549 cells assessed as cell viability after 72 hrs by CellTitre-Glo luminescent assay; type: functional, cell-based
[1] = Antiproliferative activity against human HCT116 cells assessed as cell viability after 72 hrs by CellTitre-Glo luminescent assay; type: functional, cell-based, HCT-116
Histone deacetylase = assay: Inhibition of HDAC in human HeLa cells nuclear extract using Fluor de lys as substrate after 15 mins by fluorometric analysis; type: cell-based
K562 = assay: Antiproliferative activity against human K562 cells assessed as cell viability after 72 hrs by CellTitre-Glo luminescent assay; type: functional, cell-based
[2] = Metabolic stability in mouse liver microsomes assessed as compound remaining at 1 uM preincubated for 10 mins measured after 30 mins by LC-MS/MS analysis; type: ADME; conditions: liver microsomes, read-out: Stability
Procedure, shortened: (§1)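 Compound at 1 µM pre-incubated 10 min at 37 °C in potassium phosphate buffer pH 7.4 with 0.5 mg/mL mouse or human hepatic microsomes. Parent quantified by LC-MS/MS (ESI+, MRM, verapamil internal standard). % remaining = peak area at 30 min / area at 0 min × 100; n≥2, mean.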

[3] = Metabolic stability in human liver microsomes assessed as compound remaining at 1 uM preincubated for 10 mins measured after 30 mins by LC-MS/MS analysis; type: ADME; conditions: liver microsomes, read-out: Stability; procedure, shortened: as §1

Structure (SMILES) | IC50 (A549; Homo sapiens, A549, 72 h) [µM] | IC50 ([1]; Homo sapiens, HCT-116, 72 h) [µM] | IC50 (Histone deacetylase) [µM] | IC50 (K562; Homo sapiens, K562, 72 h) [µM] | remaining at 0.5 h, 1 µM [2] [%] | remaining at 0.5 h, 1 µM [3] [%] | IC50 (A549; a549) [µM] | IC50 ([1]; hct-116) [µM] | IC50 (K562; k562) [µM]
CN1CC2(CC(=O)c3cc(/C=C/C(=O)NO)ccc3O2)C1 | 0.429 | 0.178 | 0.168 | 0.168 |  |  |  |  | 
O=C(/C=C/c1ccc2c(c1)C(=O)CC1(CCN(Cc3ccc(F)cc3)C1)O2)NO (stereo not given) | 0.642 | 0.178 | 0.196 | 0.283 |  |  |  |  | 
O=C(/C=C/c1ccc2c(c1)C(=O)CC1(CN(Cc3ccc(F)cc3)C1)O2)NO | 0.684 | 0.19 | 0.13 | 0.301 |  |  |  |  | 
CCOC(=O)N1CC2(CC(=O)c3cc(/C=C/C(=O)NO)ccc3O2)C1 | 4.87 | 1.23 | 0.286 | 1.88 |  |  |  |  | 
O=C(/C=C/c1ccc2c(c1)C(=O)CC1(CN(C(=O)c3ccccc3)C1)O2)NO | 1.33 | 0.294 | 0.081 | 0.376 |  |  |  |  | 
O=C(/C=C/c1ccc2c(c1)C(=O)CC1(CN(CCc3ccccc3)C1)O2)NO | 0.896 | 0.22 | 0.219 | 0.25 |  |  |  |  | 
CC(=O)N1CC2(CC(=O)c3cc(/C=C/C(=O)NO)ccc3O2)C1 | 47.7 | 10.5 | 0.485 | 15.1 |  |  |  |  | 
O=C(/C=C/c1ccc2c(c1)C(=O)CC1(CNC1)O2)NO | 8.58 | 3.68 | 0.228 | 2.58 |  |  |  |  | 
O=C(/C=C/c1ccc2c(c1)C(=O)CC1(CCCN(CCc3ccccc3)C1)O2)NO (racemic) | 0.157 | 0.052 | 0.001 | 0.106 | 19 | 16 |  |  | 
O=C(/C=C/c1ccc2c(c1)C(=O)CC1(CCCN(C(=O)c3ccccc3)CC1)O2)NO (racemic) | 3.78 | 0.617 | 0.11 | 1.11 |  |  |  |  | 
Cn1cc(CN2CCCC3(CC(=O)c4cc(/C=C/C(=O)NO)ccc4O3)C2)c2ccccc21 (racemic) | 0.425 | 0.078 | 0.183 | 0.147 | 23 | 19 |  |  | 
Cn1cc(CN2CCCC3(CC2)CC(=O)c2cc(/C=C/C(=O)NO)ccc2O3)c2ccccc21 (racemic) | 0.26 | 0.06 | 0.114 | 0.046 | 19 | < 30 |  |  | 
O=C(/C=C/c1ccc2c(c1)C(=O)CC1(CCCN(Cc3ccccc3)C1)O2)NO (racemic) | 0.839 | 0.385 | 0.056 | 0.43 |  |  |  |  | 
O=C(/C=C/c1ccc2c(c1)C(=O)CC1(CCCN(C(=O)c3ccccc3)C1)O2)NO (racemic) | 4.13 | 1.33 | 0.165 | 2.01 |  |  |  |  | 
O=C(/C=C/c1ccc2c(c1)C(=O)CC1(CCCN(Cc3ccc(F)cc3)C1)O2)NO (racemic) | 1.16 | 0.372 | 0.034 | 0.552 |  |  |  |  | 
CC(=O)N1CCCC2(CC(=O)c3cc(/C=C/C(=O)NO)ccc3O2)C1 (racemic) | 14.5 | 3.24 | 0.207 | 5.6 |  |  |  |  | 
CCOC(=O)N1CCC2(CC(=O)c3cc(/C=C/C(=O)NO)ccc3O2)C1 (racemic) | 0.837 | 0.351 | 0.15 | 0.721 |  |  |  |  | 
O=C(/C=C/c1ccc2c(c1)C(=O)CC1(CCN(C(=O)c3ccccc3)C1)O2)NO (racemic) | 2.11 | 0.51 | 0.187 | 0.533 |  |  |  |  | 
O=C(/C=C/c1ccc2c(c1)C(=O)CC1(CCNC1)O2)NO (racemic) | 2.32 | 2.27 | 0.131 | 4.14 |  |  |  |  | 
O=C(/C=C/c1ccc2c(c1)C(=O)CC1(CCCNC1)O2)NO (racemic) | 0.714 | 0.228 | 0.136 | 0.555 |  |  |  |  | 
Cn1cc(CN2CCC3(CC(=O)c4cc(/C=C/C(=O)NO)ccc4O3)C2)c2ccccc21 (racemic) | 0.18 | 0.047 | 0.085 | 0.051 | 8 | 16 |  |  | 
CN1CCC2(CC(=O)c3cc(/C=C/C(=O)NO)ccc3O2)C1 (racemic) | 0.357 | 0.146 | 0.119 | 0.198 |  |  |  |  | 
CCOC(=O)N1CCCC2(CC(=O)c3cc(/C=C/C(=O)NO)ccc3O2)C1 (racemic) | 2.28 | 0.678 | 0.232 | 0.936 |  |  |  |  | 
CC(=O)N1CCCC2(CC1)CC(=O)c1cc(/C=C/C(=O)NO)ccc1O2 (racemic) | 20.1 | 3.51 | 0.323 | 5.18 |  |  |  |  | 
CC(=O)N1CCC2(CC(=O)c3cc(/C=C/C(=O)NO)ccc3O2)C1 (racemic) | > 50 | > 50 | 0.955 | > 50 |  |  |  |  | 
O=C(/C=C/c1ccc2c(c1)C(=O)CC1(CCCN(Cc3ccc(F)cc3)CC1)O2)NO (racemic) | 0.333 | 0.063 | 0.149 | 0.144 | 25 | 11 |  |  | 
O=C(/C=C/c1ccc2c(c1)C(=O)CC1(CCCNCC1)O2)NO (racemic) | 3.12 | 1.08 | 0.134 | 5.99 |  |  |  |  | 
CCOC(=O)N1CCCC2(CC1)CC(=O)c1cc(/C=C/C(=O)NO)ccc1O2 (racemic) | 5.75 | 1.01 | 0.3 | 1.66 |  |  |  |  | 
O=C(/C=C/c1ccc2c(c1)C(=O)CC1(CCCN(Cc3ccccc3)C1)O2)NO (single isomer, unassigned; (-)) |  |  | 0.084 |  |  |  | 1.06 | 0.326 | 0.441
O=C(/C=C/c1ccc2c(c1)C(=O)CC1(CCCN(Cc3ccccc3)C1)O2)NO (stereo in doubt; 33j) |  |  | 0.143 |  |  |  | 1.46 | 0.447 | 0.523
